Results: ChEMBL document CHEMBL1687913, “Structure-activity relationship, conformational and biological studies of temporin L analogues” (J Med Chem, 2011)
In brackets after ≈: the same amount, converted by molar mass. Where a SMILES comes first, the peptide text is derived from it. [ ]: non-standard residue; d: D form. Orn = NCCC[C@H](N)C(=O)O

Assays:
[1] = test system: Acinetobacter baumannii; assay: Antibacterial activity against Acinetobacter baumannii ATCC 19606 after 18 to 20 hrs by microbroth dilution method; format: functional
In short: (§1)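 CLSI microbroth dilution, adapted. Mid-log bacteria, 2 × 10^6 CFU/mL in Mueller-Hinton broth, mixed 1:1 with MH broth holding peptide in serial 2-fold dilutions in 20% ethanol (0.75-48 μM). Incubated 18-20 h at 37 °C; growth read as A600. MIC is the lowest concentration giving 100% growth inhibition.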

[2] = test system: Acinetobacter junii; assay: Antibacterial activity against […] Acinetobacter junii RT-4 after 18 to 20 hrs by microbroth dilution method; format: functional; in short: as §1
[3] = test system: Enterococcus faecalis; assay: Antibacterial activity against Enterococcus faecalis ATCC 29212 after 18 to 20 hrs by microbroth dilution method; format: functional; in short: as §1
[4] = test system: Escherichia coli; assay: Antibacterial activity against Escherichia coli ATCC 25922 after 18 to 20 hrs by microbroth dilution method; format: functional; in short: as §1
[5] = test system: Escherichia coli; assay: Antibacterial activity against Escherichia coli D21 after 18 to 20 hrs by microbroth dilution method; format: functional; in short: as §1
[6] = test system: Pseudomonas syringae; assay: Antibacterial activity against Pseudomonas syringae pv tobaci after 18 to 20 hrs by microbroth dilution method; format: functional; in short: as §1
[7] = test system: Pseudomonas aeruginosa; assay: Antibacterial activity against Pseudomonas aeruginosa ATCC 15692 after 18 to 20 hrs by microbroth dilution method; format: functional; in short: as §1
[8] = test system: Pseudomonas aeruginosa; assay: Antibacterial activity against Pseudomonas aeruginosa ATCC 27853 after 18 to 20 hrs by microbroth dilution method; format: functional; in short: as §1
[9] = test system: Yersinia pseudotuberculosis; assay: Antibacterial activity against Yersinia pseudotuberculosis YPIII after 18 to 20 hrs by microbroth dilution method; format: functional
In short: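 Broth microdilution adapted from CLSI. Mid-log bacteria at 2 × 10^6 CFU/mL in Mueller-Hinton broth were mixed 1:1 with MH broth containing peptide in serial 2-fold dilutions (peptide in 20% ethanol), 0.75-48 μM. Plates were incubated 18-20 h at 37 °C and growth was read as A600. MIC is the concentration giving 100% growth inhibition.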

[10] = test system: Priestia megaterium; assay: Antibacterial activity against Bacillus megaterium Bm11 after 18 to 20 hrs by microbroth dilution method; format: functional; in short: as §1
[11] = test system: Staphylococcus aureus; assay: Antibacterial activity against Staphylococcus aureus ATCC 25923 after 18 to 20 hrs by microbroth dilution method; format: functional; in short: as §1
[12] = test system: Staphylococcus aureus; assay: Antibacterial activity against Staphylococcus aureus Cowan I after 18 to 20 hrs by microbroth dilution method; format: functional; in short: as §1
[13] = test system: Staphylococcus capitis; assay: Antibacterial activity against Staphylococcus capitis after 18 to 20 hrs by microbroth dilution method; format: functional; in short: as §1
[14] = test system: Staphylococcus epidermidis; assay: Antibacterial activity against Staphylococcus epidermidis ATCC 12228 after 18 to 20 hrs by microbroth dilution method; format: functional; in short: as §1
[15] = test system: Streptococcus pyogenes; assay: Antibacterial activity against Streptococcus pyogenes ATCC 21547 after 18 to 20 hrs by microbroth dilution method; format: functional; in short: as §1
[16] = test system: Candida albicans; assay: Antifungal activity against Candida albicans ATCC 10231 after 18 to 20 hrs by microbroth dilution method; format: functional
In short: (§2)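 Yeasts tested by adapted CLSI microbroth dilution in Winge medium. Peptide given in serial 2-fold dilutions (0.75-48 μM, made in 20% ethanol). Incubation 18-20 h at 30 °C, read at A600. MIC taken as the concentration giving complete (100%) growth inhibition.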

[17] = test system: Schizosaccharomyces pombe; assay: Antifungal activity against Schizosaccharomyces pombe after 18 to 20 hrs by microbroth dilution method; format: functional; in short: as §2
[18] = test system: Saccharomyces cerevisiae; assay: Antifungal activity against Saccharomyces cerevisiae after 18 to 20 hrs by microbroth dilution method; format: functional; in short: as §2
[19] = Toxicity in human erythrocytes assessed as hemolysis at 24 uM after 40 mins; format: cell-based, Erythrocyte; conditions: read-out: Activity
In short: (§3)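 Human red blood cells suspended in 0.9% (w/v) NaCl and incubated 40 min at 37 °C with gentle mixing with serial 2-fold peptide dilutions (peptide predissolved in 20% ethanol). Spun 5 min at 900g; supernatant read at 415 nm. Cells lysed in distilled water set the 100% lysis reference.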

[20] = Toxicity in human erythrocytes assessed as hemolysis at 12 uM after 40 mins; format: cell-based, Erythrocyte; conditions: read-out: Activity; in short: as §3
[21] = Toxicity in human erythrocytes assessed as hemolysis at 6 uM after 40 mins; format: cell-based, Erythrocyte; conditions: read-out: Activity; in short: as §3
[22] = Toxicity in human erythrocytes assessed as hemolysis at 3 uM after 40 mins; format: cell-based, Erythrocyte; conditions: read-out: Activity; in short: as §3
[23] = Toxicity in human erythrocytes assessed as hemolysis at 1.5 uM after 40 mins; format: cell-based, Erythrocyte; conditions: read-out: Activity; in short: as §3

Compound | MIC [1] [µM] | MIC [2] [µM] | MIC [3] [µM] | MIC [4] [µM] | MIC [5] [µM] | MIC [6] [µM] | MIC [7] [µM] | MIC [8] [µM] | MIC [9] [µM] | MIC [10] [µM] | MIC [11] [µM] | MIC [12] [µM] | MIC [13] [µM] | MIC [14] [µM] | MIC [15] [µM] | MIC [16] [µM] | MIC [17] [µM] | MIC [18] [µM] | hemolysis at 40 min, 24 µM [19] [%] | hemolysis at 40 min, 12 µM [20] [%] | further results
CC[C@H](C)[C@H](NC(=O)[C@H](CCCCN)NC(=O)CNC(=O)[C@H](CC(C)C)NC(=O)[C@H](Cc1ccccc1)NC(=O)[C@H](CCCCN)NC(=O)[C@H](CO)NC(=O)[C@H](Cc1ccccc1)NC(=O)[C@H](Cc1c[nH]c2ccccc12)NC(=O)[C@H](CCC(N)=O)NC(=O)[C@@H](NC(=O)[C@@H](N)Cc1ccccc1)C(C)C)C(=O)N[C@@H](CC(C)C)C(N)=O (H-FVQWFSKFLGKIL-NH2) | 6 (≈ 9.67 µg/mL) | 6 (≈ 9.67 µg/mL) | 12 (≈ 19.3 µg/mL) | 12 (≈ 19.3 µg/mL) | 24 (≈ 38.7 µg/mL) | 24 (≈ 38.7 µg/mL) | 24 (≈ 38.7 µg/mL) | 48 (≈ 77.4 µg/mL) | 6 (≈ 9.67 µg/mL) | 3 (≈ 4.84 µg/mL) | 6 (≈ 9.67 µg/mL) | 12 (≈ 19.3 µg/mL) | 6 (≈ 9.67 µg/mL) | 6 (≈ 9.67 µg/mL) | 6 (≈ 9.67 µg/mL) | 12 (≈ 19.3 µg/mL) | 6 (≈ 9.67 µg/mL) | 6 (≈ 9.67 µg/mL) | 100 | 59 | hemolysis at 40 min, 6 µM [21]: 14%; hemolysis at 40 min, 3 µM [22]: 5%; hemolysis at 40 min, 1.5 µM [23]: 2.6%
CC[C@H](C)[C@H](NC(=O)[C@H](CCCN)NC(=O)CNC(=O)[C@H](CC(C)C)NC(=O)[C@H](Cc1ccccc1)NC(=O)[C@H](CCCCN)NC(=O)[C@H](CO)NC(=O)[C@H](Cc1ccccc1)NC(=O)[C@H](Cc1c[nH]c2ccccc12)NC(=O)[C@H](CCC(N)=O)NC(=O)[C@@H](NC(=O)[C@@H](N)Cc1ccccc1)C(C)C)C(=O)N[C@@H](CC(C)C)C(N)=O (H-FVQWFSKFLG[Orn]IL-NH2) | 12 (≈ 19.2 µg/mL) | 12 (≈ 19.2 µg/mL) | 6 (≈ 9.59 µg/mL) | 12 (≈ 19.2 µg/mL) | 12 (≈ 19.2 µg/mL) | 12 (≈ 19.2 µg/mL) | 24 (≈ 38.4 µg/mL) | 24 (≈ 38.4 µg/mL) | 3 (≈ 4.79 µg/mL) | 1.5 (≈ 2.4 µg/mL) | 3 (≈ 4.79 µg/mL) | 1.5 (≈ 2.4 µg/mL) | 3 (≈ 4.79 µg/mL) | 3 (≈ 4.79 µg/mL) | 24 (≈ 38.4 µg/mL) | 6 (≈ 9.59 µg/mL) | 12 (≈ 19.2 µg/mL) | 12 (≈ 19.2 µg/mL) | 89 | 62 | hemolysis at 40 min, 6 µM [21]: 22%; hemolysis at 40 min, 3 µM [22]: 7%; hemolysis at 40 min, 1.5 µM [23]: 3%
CC[C@H](C)[C@H](NC(=O)[C@H](CCCNC(=N)N)NC(=O)CNC(=O)[C@H](CC(C)C)NC(=O)[C@H](Cc1ccccc1)NC(=O)[C@H](CCCNC(=N)N)NC(=O)[C@H](CO)NC(=O)[C@H](Cc1ccccc1)NC(=O)[C@H](Cc1c[nH]c2ccccc12)NC(=O)[C@H](CCC(N)=O)NC(=O)[C@@H](NC(=O)[C@@H](N)Cc1ccccc1)C(C)C)C(=O)N[C@@H](CC(C)C)C(N)=O (H-FVQWFSRFLGRIL-NH2) | 6 (≈ 10 µg/mL) | 6 (≈ 10 µg/mL) | 12 (≈ 20 µg/mL) | 12 (≈ 20 µg/mL) | 48 (≈ 80.1 µg/mL) | 12 (≈ 20 µg/mL) | 24 (≈ 40 µg/mL) | 48 (≈ 80.1 µg/mL) | 6 (≈ 10 µg/mL) | 6 (≈ 10 µg/mL) | 6 (≈ 10 µg/mL) | 6 (≈ 10 µg/mL) | 6 (≈ 10 µg/mL) | 6 (≈ 10 µg/mL) | 6 (≈ 10 µg/mL) | 12 (≈ 20 µg/mL) | 6 (≈ 10 µg/mL) | 12 (≈ 20 µg/mL) | 98 | 90 | hemolysis at 40 min, 6 µM [21]: 29%; hemolysis at 40 min, 3 µM [22]: 9%; hemolysis at 40 min, 1.5 µM [23]: 4%
CC[C@H](C)[C@H](NC(=O)[C@H](CCCNC(=N)N)NC(=O)CNC(=O)[C@H](CC(C)C)NC(=O)[C@H](Cc1ccccc1)NC(=O)[C@H](CCCCN)NC(=O)[C@H](CO)NC(=O)[C@H](Cc1ccccc1)NC(=O)[C@H](Cc1c[nH]c2ccccc12)NC(=O)[C@H](CCCNC(=N)N)NC(=O)[C@@H](NC(=O)[C@@H](N)Cc1ccccc1)C(C)C)C(=O)N[C@@H](CC(C)C)C(N)=O (H-FVRWFSKFLGRIL-NH2) | 6 (≈ 10 µg/mL) | 3 (≈ 5 µg/mL) | 12 (≈ 20 µg/mL) | 24 (≈ 40 µg/mL) | 12 (≈ 20 µg/mL) | 6 (≈ 10 µg/mL) | 12 (≈ 20 µg/mL) | 24 (≈ 40 µg/mL) | 3 (≈ 5 µg/mL) | 3 (≈ 5 µg/mL) | 6 (≈ 10 µg/mL) | 6 (≈ 10 µg/mL) | 3 (≈ 5 µg/mL) | 3 (≈ 5 µg/mL) | 3 (≈ 5 µg/mL) | 12 (≈ 20 µg/mL) | 12 (≈ 20 µg/mL) | 24 (≈ 40 µg/mL) | 100 | 100 | hemolysis at 40 min, 6 µM [21]: 52%; hemolysis at 40 min, 3 µM [22]: 20%; hemolysis at 40 min, 1.5 µM [23]: 7%
CC[C@H](C)[C@H](NC(=O)[C@H](CCCNC(=N)N)NC(=O)CNC(=O)[C@H](CC(C)C)NC(=O)[C@H](Cc1ccccc1)NC(=O)[C@H](CCCNC(=N)N)NC(=O)[C@H](CO)NC(=O)[C@H](Cc1ccccc1)NC(=O)[C@H](Cc1c[nH]c2ccccc12)NC(=O)[C@H](CCCNC(=N)N)NC(=O)[C@@H](NC(=O)[C@@H](N)Cc1ccccc1)C(C)C)C(=O)N[C@@H](CC(C)C)C(N)=O (H-FVRWFSRFLGRIL-NH2) | 6 (≈ 10.2 µg/mL) | 12 (≈ 20.4 µg/mL) | 24 (≈ 40.7 µg/mL) | 48 (≈ 81.4 µg/mL) | 24 (≈ 40.7 µg/mL) | 6 (≈ 10.2 µg/mL) | 24 (≈ 40.7 µg/mL) | 24 (≈ 40.7 µg/mL) | 6 (≈ 10.2 µg/mL) | 3 (≈ 5.09 µg/mL) | 6 (≈ 10.2 µg/mL) | 6 (≈ 10.2 µg/mL) | 6 (≈ 10.2 µg/mL) | 6 (≈ 10.2 µg/mL) | 3 (≈ 5.09 µg/mL) | 24 (≈ 40.7 µg/mL) | 12 (≈ 20.4 µg/mL) | 24 (≈ 40.7 µg/mL) | 100 | 92 | hemolysis at 40 min, 6 µM [21]: 43%; hemolysis at 40 min, 3 µM [22]: 14%; hemolysis at 40 min, 1.5 µM [23]: 6%
